Measured values taken from ChEMBL document CHEMBL2434844, “Synthesis, antimicrobial, antioxidant activities of novel 6-aryl-5-cyano thiouracil derivatives” (Eur J Med Chem, 2013).
Converted amounts (≈) assume the structure as drawn. The source made the active and inactive calls. The rule behind the calls is not given here.

Columns and labels:
Format in all cases: functional
Candida albicans [1] = experiment: Antifungal activity against Candida albicans ATCC 26555 at 10 mg/disc after 48 hrs by disc-diffusion method
Method in brief: (§1)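 Disc diffusion per Bauer method under NCCLS conditions on nutrient agar/Mueller-Hinton agar. Compound dissolved in sterile DMSO at 10 mg/mL, filtered 0.2 µm, stored frozen at -15 °C; 10 mg/disc in DMSO applied. DMSO control. Inhibition zone diameter measured in mm after 48 h incubation at 28 °C.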

Staphylococcus aureus [2] = experiment: Antibacterial activity against Staphylococcus aureus ATCC 12600 at 10 mg/disc after 48 hrs by disc-diffusion method; method in brief: as §1
Aspergillus flavus [3] = experiment: Antifungal activity against Aspergillus flavus ATCC 11495 at 10 mg/disc after 48 hrs by disc-diffusion method; method in brief: as §1
Escherichia coli [4] = experiment: Antibacterial activity against Escherichia coli ATCC 11775 after 24 hrs by microdilution technique
Method in brief: (§2)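 MIC by agar microdilution on Mueller-Hinton agar per NCCLS 1997. Bacteria subcultured overnight at 37 °C on MHA, Candida on SDA at 35 °C for 24-48 h, each passaged at least twice. Incubated 37 °C in humid chamber, read after 24 h.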

[5] = test system: Radical scavenging activity; experiment: Antioxidant activity assessed as DPPH free radical scavenging activity after 20 mins by UV-visible spectrophotometric analysis
Method in brief: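 Kept in the dark at room temperature for 20 min, then absorbance read at 517 nm against DPPH blank, DMSO baseline. % scavenging = [(Ac−At)/Ac]×100; IC50 (µg/mL) from concentration plot; mean ± SEM, n=3, 8 replica each.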

Bacillus cereus [6] = experiment: Antibacterial activity against Bacillus cereus ATCC 14579 at 10 mg/disc after 48 hrs by disc-diffusion method; method in brief: as §1
Candida albicans [7] = experiment: Antifungal activity against Candida albicans ATCC 26555 after 24 hrs by microdilution technique; method in brief: as §2
Staphylococcus aureus [8] = experiment: Antibacterial activity against Staphylococcus aureus ATCC 12600 after 24 hrs by microdilution technique; method in brief: as §2
Aspergillus flavus [9] = experiment: Antifungal activity against Aspergillus flavus ATCC 11495 after 24 hrs by microdilution technique
Escherichia coli [10] = experiment: Antibacterial activity against Escherichia coli ATCC 11775 at 10 mg/disc after 48 hrs by disc-diffusion method; method in brief: as §1
Bacillus cereus [11] = experiment: Antibacterial activity against Bacillus cereus ATCC 14579 after 24 hrs by microdilution technique; method in brief: as §2
Escherichia coli [12] = experiment: Antibacterial activity against Escherichia coli ATCC 11775 at 10 mg/ml after 48 hrs by disc-diffusion method; settings: DSM 30083 = JCM 1649, 48 h, read-out: DIZ
Method in brief: (§3)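 Disc-diffusion reference: penicillin at 10 mg/mL on nutrient agar/Mueller-Hinton agar per Bauer method; inhibition zone diameter (mm) read after 48 h at 28 °C.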

Bacillus cereus [13] = experiment: Antibacterial activity against Bacillus cereus ATCC 14579 at 10 mg/ml after 48 hrs by disc-diffusion method; settings: ATCC 14579, 48 h, read-out: DIZ; method in brief: as §3
Staphylococcus aureus [14] = experiment: Antibacterial activity against Staphylococcus aureus ATCC 12600 at 10 mg/ml after 48 hrs by disc-diffusion method; settings: ATCC 12600, 48 h, read-out: DIZ; method in brief: as §3
Candida albicans [15] = experiment: Antifungal activity against Candida albicans ATCC 26555 at 50 ug/ml after 48 hrs by disc-diffusion method; settings: ATCC 26555, 48 h, read-out: DIZ
Aspergillus flavus [16] = experiment: Antifungal activity against Aspergillus flavus ATCC 11495 at 50 ug/ml after 48 hrs by disc-diffusion method; settings: ATCC 11495, 48 h, read-out: DIZ
Method in brief: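 Disc diffusion per Bauer et al., following NCCLS conditions, on nutrient agar or Mueller-Hinton agar. Compounds were dissolved in sterile DMSO at 10 mg/mL stock, filtered at 0.2 µm and stored frozen at -15 °C. Test discs carried 10 mg/disc in DMSO, and fluconazole reference was 50 µg/mL. After 48 h incubation at 28 °C, inhibition zone diameter was read in mm.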

SMILES | diameter of the inhibition zone (DIZ) (Candida albicans [1]) | diameter of the inhibition zone (DIZ) (Staphylococcus aureus [2]) | diameter of the inhibition zone (DIZ) (Aspergillus flavus [3]) | MIC (Escherichia coli [4]; DSM 30083 = JCM 1649) | Activity [5] | IC50 [5] [µg/mL] | diameter of the inhibition zone (DIZ) (Bacillus cereus [6]) | MIC (Candida albicans [7]) | MIC (Staphylococcus aureus [8]; ATCC 12600, 24 h) [µg/mL] | MIC (Aspergillus flavus [9]) | diameter of the inhibition zone (DIZ) (Escherichia coli [10]; DSM 30083 = JCM 1649) | MIC (Bacillus cereus [11]) | MIC (Escherichia coli [4]; DSM 30083 = JCM 1649, 24 h) [µg/mL] | MIC (Aspergillus flavus [9]; ATCC 11495, 24 h) [µg/mL] | diameter of the inhibition zone (DIZ) (Escherichia coli [10]) [mm] | MIC (Bacillus cereus [11]; ATCC 14579, 24 h) [µg/mL] | MIC (Candida albicans [7]; ATCC 26555, 24 h) [µg/mL] | other results
COc1cc(-c2[nH]c(=S)n3c(=O)[nH]nc3c2C#N)cc(OC)c1OC | inactive | 10 mm | inactive | inactive | Dose-dependent effect | 9.34 (≈ 26 µM) | inactive | inactive | 64 (≈ 178 µM) | inactive | inactive | inactive | – | – | – | – | – | –
N#Cc1c(-c2ccc(F)cc2)[nH]c(=S)n2c(=O)[nH]nc12 | inactive | 12 mm | inactive | inactive | Dose-dependent effect | 19.62 (≈ 68.3 µM) | inactive | inactive | 32 (≈ 111 µM) | inactive | inactive | inactive | – | – | – | – | – | –
N#Cc1c(NN)nc(=S)[nH]c1-c1ccc(F)cc1 | inactive | 15 mm | 13 mm | – | Dose-dependent effect | 15.24 (≈ 58.3 µM) | 12 mm | inactive | 16 (≈ 61.2 µM) | – | – | – | 32 (≈ 122 µM) | 32 (≈ 122 µM) | 14 | 64 (≈ 245 µM) | – | –
COc1ccc(/C=N/Nc2nc(=S)[nH]c(-c3ccc(F)cc3)c2C#N)cc1 | 18 mm | 23 mm | 18 mm | – | Dose-dependent effect | 12.68 (≈ 33.4 µM) | 21 mm | – | 16 (≈ 42.2 µM) | – | – | – | 16 (≈ 42.2 µM) | 16 (≈ 42.2 µM) | 19 | 16 (≈ 42.2 µM) | 16 (≈ 42.2 µM) | –
CC1(C)S[C@@H]2[C@H](NC(=O)Cc3ccccc3)C(=O)N2[C@H]1C(=O)O [PENICILLIN G] | – | – | – | – | – | – | – | – | 16 (≈ 47.8 µM) | – | – | – | – | – | – | 32 (≈ 95.7 µM) | – | zone of inhibition at 10000 µg/mL (Escherichia coli [12]): 12 mm; zone of inhibition at 10000 µg/mL (Bacillus cereus [13]): 13 mm; zone of inhibition at 10000 µg/mL (Staphylococcus aureus [14]): 16 mm
COc1cc(-c2[nH]c(=S)n3c(=O)c(=O)[nH]nc3c2C#N)cc(OC)c1OC | inactive | 14 mm | 17 mm | inactive | Dose-dependent effect | 8.55 (≈ 22.1 µM) | inactive | inactive | 32 (≈ 82.6 µM) | – | inactive | inactive | – | 16 (≈ 41.3 µM) | – | – | – | –
Cc1nnc2c(C#N)c(-c3ccc(F)cc3)[nH]c(=S)n12 | inactive | inactive | inactive | inactive | Dose-dependent effect | 72.03 (≈ 252 µM) | inactive | inactive | – | inactive | inactive | inactive | – | – | – | – | – | MIC (Staphylococcus aureus [8]): inactive
OC(Cn1cncn1)(Cn1cncn1)c1ccc(F)cc1F [FLUCONAZOLE] | – | – | – | – | – | – | – | – | – | – | – | – | – | 16 (≈ 52.2 µM) | – | – | 16 (≈ 52.2 µM) | zone of inhibition at 50 µg/mL (Candida albicans [15]): 20 mm; zone of inhibition at 50 µg/mL (Aspergillus flavus [16]): 21 mm
O=C1O[C@H]([C@@H](O)CO)C(O)=C1O [ASCORBIC ACID] | – | – | – | – | Dose-dependent effect | 10 (≈ 56.8 µM) | – | – | – | – | – | – | – | – | – | – | – | –
COc1cc(-c2[nH]c(=S)n3c(C)nnc3c2C#N)cc(OC)c1OC | inactive | inactive | inactive | inactive | Dose-dependent effect | 31.15 (≈ 87.2 µM) | inactive | inactive | – | inactive | inactive | inactive | – | – | – | – | – | MIC (Staphylococcus aureus [8]): inactive
N#Cc1c(-c2ccc(F)cc2)[nH]c(=S)n2c(=O)c(=O)[nH]nc12 | inactive | 14 mm | 18 mm | inactive | Dose-dependent effect | 14.72 (≈ 46.7 µM) | inactive | inactive | 32 (≈ 101 µM) | – | inactive | inactive | – | 16 (≈ 50.7 µM) | – | – | – | –
N#Cc1c(N/N=C/c2ccc(F)cc2)nc(=S)[nH]c1-c1ccc(F)cc1 | 15 mm | 19 mm | 14 mm | – | – | – | 16 mm | – | 32 (≈ 87.1 µM) | – | – | – | 32 (≈ 87.1 µM) | 32 (≈ 87.1 µM) | 12 | 32 (≈ 87.1 µM) | 32 (≈ 87.1 µM) | –
COc1cc(-c2[nH]c(=S)nc(NN)c2C#N)cc(OC)c1OC | inactive | 11 mm | inactive | – | Dose-dependent effect | 6.21 (≈ 18.6 µM) | 10 mm | inactive | 64 (≈ 192 µM) | inactive | – | – | 32 (≈ 96 µM) | – | 12 | 64 (≈ 192 µM) | – | –
N#Cc1c(NN)nc(=S)[nH]c1-c1ccc(Br)cc1 | inactive | 13 mm | inactive | – | – | – | 11 mm | inactive | 64 (≈ 199 µM) | inactive | – | – | 64 (≈ 199 µM) | – | 11 | 64 (≈ 199 µM) | – | –
N#Cc1c(-c2ccc(Br)cc2)[nH]c(=S)n2cnnc12 | 16 mm | 21 mm | 17 mm | – | – | – | 17 mm | – | 16 (≈ 48.2 µM) | – | – | – | 16 (≈ 48.2 µM) | 16 (≈ 48.2 µM) | 12 | 16 (≈ 48.2 µM) | 16 (≈ 48.2 µM) | –
COc1cc(-c2[nH]c(=S)n3cnnc3c2C#N)cc(OC)c1OC | 17 mm | 21 mm | 18 mm | – | – | – | 18 mm | – | 16 (≈ 46.6 µM) | – | – | – | 16 (≈ 46.6 µM) | 16 (≈ 46.6 µM) | 13 | 16 (≈ 46.6 µM) | 16 (≈ 46.6 µM) | –
N#Cc1c(N/N=C/c2ccccc2)nc(=S)[nH]c1-c1ccc(F)cc1 | 19 mm | 24 mm | 19 mm | – | Dose-dependent effect | 13.8 (≈ 39.5 µM) | 22 mm | – | 16 (≈ 45.8 µM) | – | – | – | 16 (≈ 45.8 µM) | 16 (≈ 45.8 µM) | 19 | 16 (≈ 45.8 µM) | 16 (≈ 45.8 µM) | –
